Assay results gathered from unrelated publications.
Protocols differ between the studies behind these lines.
Target: Proto-oncogene tyrosine-protein kinase Src (SRC, Homo sapiens, UniProt P12931)

COc1ccc2c(O[C@@H]3C[C@H]4C(=O)N[C@]5(C(=O)O)CC5/C=C\CCCCC[C@H](NC(=O)OC5CCCC5)C(=O)N4C3)cc(-c3csc(NC(=O)C(C)C)n3)nc2c1C (stereo partly shown)  remaining binding (cell-free assay; competition with immobilised ligand; 1 µM): 100%
COc1ccnn2ncc(-c3ccnc(N(C)C)n3)c12  remaining binding (binding; 1 µM): 100%
Cc1c(NC(=O)c2cc(C(N)=O)nc3cc(F)ccc23)c(C(F)(F)F)nn1Cc1ccc(C#N)cc1  remaining binding (cell-free assay; competition with immobilised ligand; 1 µM): 81%
O=C(c1ccc(Nc2ncc(Cl)c(-c3ccc(Cl)s3)n2)cc1)N1CCC(N2CCCC2)CC1  remaining binding (binding; competition with immobilised ligand; 1 µM): 77%
CN(c1nccc(-c2cnn3ncccc23)n1)C1CC1  remaining binding (binding; 1 µM): 100%
COc1ncc2cc3ccccc3nc2c1C#N  remaining binding (cell-free assay; competition with immobilised ligand; 5 µM): 88%
O=c1nc(-c2ccccn2)sc2ccccc12  remaining binding (cell-free assay; competition with immobilised ligand; 1 µM): 92%
C[C@@H]1CCN(c2nccc(-c3cnn4ncccc34)n2)C1  remaining binding (binding; 1 µM): 92%
CCOC(=O)c1cc2cc(-c3cc(C(=O)NCc4ccc(C(=O)O)cc4)nn3C)ccc2[nH]1  remaining binding (cell-free assay; competition with immobilised ligand; 0.1 µM): 93%
CN(CCCC(F)(F)F)c1nccc(-c2cnn3ncccc23)n1  remaining binding (binding; 1 µM): 100%
Nc1c(C(=O)NCc2ccc(C(=O)NCCCC3CCCCC3)cc2)cnn1-c1ccccc1  remaining binding (cell-free assay; competition with immobilised ligand; 0.1 µM): 100%
COC(=O)Nc1nc2ccc(C(=O)c3ccccc3)cc2[nH]1  remaining binding (cell-free assay; competition with immobilised ligand; 10 µM): 34%
O=C(c1ccc(Nc2nccc(-c3cc4ccccc4s3)n2)cc1)N1CCC(N2CCCC2)CC1  remaining binding (binding; competition with immobilised ligand; 1 µM): 63%
CN(C)c1ncc(F)c(-c2cnn3ncccc23)n1  remaining binding (binding; 1 µM): 79%
CN([C@@H]1CCc2c(CC(=O)O)c3cc(S(C)(=O)=O)ccc3n2C1)S(=O)(=O)c1ccc(F)cc1  remaining binding (cell-free assay; competition with immobilised ligand; 1 µM): 96%
C=CC(=O)N1CCC(C(=O)NCC(=O)N2CCN(c3nc(-c4cnc(N)nc4C(F)F)nc(N4CCOCC4)n3)CC2)CC1  remaining binding (binding; competition with immobilised ligand; 1 µM): 91%
Cc1cnc(Nc2ccc(C(=O)N3CCC(N4CCCC4)CC3)cc2)nc1-c1cc2ccccc2s1  remaining binding (binding; competition with immobilised ligand; 1 µM): 16%
N[C@H]1CCN(c2nccc(-c3cnn4ncccc34)n2)C1  remaining binding (binding; 1 µM): 88%
CNC(=O)Nc1ccc2c(c1)[C@@]1(CC2)OC(=O)N(CC(=O)N(Cc2ccc(F)cc2)[C@@H](C)C(F)(F)F)C1=O  remaining binding (cell-free assay; competition with immobilised ligand; 1 µM): 90%
O=C(NCC1CCOCC1)c1n[nH]cc1NC(=O)c1c(F)cccc1F  remaining binding (binding; competition with immobilised ligand; 1 µM): 86%
Nc1ncc2c(n1)-c1c([nH]c3ccc(C#CC4CC4)cc13)CCCC2  remaining binding (binding; competition with immobilised ligand; 1 µM): 100%
CNC(=O)[C@@H]1CC[C@@H](n2c(-c3ccc4cnccc4c3)nc3ccc(C(=O)NCc4cccc(C(N)=O)c4)cc32)C1  remaining binding (binding; competition with immobilised ligand; 1 µM): 100%
c1cnn2ncc(-c3ccnc(N4CCC45COC5)n3)c2c1  remaining binding (binding; 1 µM): 100%
COc1cc(-c2cn(C3CCc4ccccc4N(CC(F)(F)F)C3=O)nn2)ccc1-n1ccc(C)n1 (stereo not shown)  remaining binding (cell-free assay; competition with immobilised ligand; 1 µM): 100%
c1cncc(-c2cccc(Nc3nccc(NC4CCCCC4)n3)c2)c1  remaining binding (binding; competition with immobilised ligand; 10 µM): 2.2%
